Measurements reported in ChEMBL document CHEMBL3994627, “Positional isomers of bispyridine benzene derivatives induce efficacy changes on mGlu5 negative allosteric modulation” (Eur J Med Chem, 2017).
pIC50: −log10 of the molar value.

What was measured:
[1] = target: Metabotropic glutamate receptor 5 (Rattus norvegicus) (UniProt P31424); test: Negative allosteric modulation of rat N-terminal HA-tagged mGlu5 receptor expressed in HEK293 cells co-expressing N-terminal HA-tagged EAAC1 assessed as inhibition of quisqualate-induced inositol phosphate accumulation by measuring difference in efficacy between dark condition and violet light illumination after 30 mins by HTRF assay; format: functional, cell-based; parameters: scale not given: the % may be the effect or the level left
Sequence of Metabotropic glutamate receptor 5 (Rattus norvegicus) (P31424 21-1203 limits assumed): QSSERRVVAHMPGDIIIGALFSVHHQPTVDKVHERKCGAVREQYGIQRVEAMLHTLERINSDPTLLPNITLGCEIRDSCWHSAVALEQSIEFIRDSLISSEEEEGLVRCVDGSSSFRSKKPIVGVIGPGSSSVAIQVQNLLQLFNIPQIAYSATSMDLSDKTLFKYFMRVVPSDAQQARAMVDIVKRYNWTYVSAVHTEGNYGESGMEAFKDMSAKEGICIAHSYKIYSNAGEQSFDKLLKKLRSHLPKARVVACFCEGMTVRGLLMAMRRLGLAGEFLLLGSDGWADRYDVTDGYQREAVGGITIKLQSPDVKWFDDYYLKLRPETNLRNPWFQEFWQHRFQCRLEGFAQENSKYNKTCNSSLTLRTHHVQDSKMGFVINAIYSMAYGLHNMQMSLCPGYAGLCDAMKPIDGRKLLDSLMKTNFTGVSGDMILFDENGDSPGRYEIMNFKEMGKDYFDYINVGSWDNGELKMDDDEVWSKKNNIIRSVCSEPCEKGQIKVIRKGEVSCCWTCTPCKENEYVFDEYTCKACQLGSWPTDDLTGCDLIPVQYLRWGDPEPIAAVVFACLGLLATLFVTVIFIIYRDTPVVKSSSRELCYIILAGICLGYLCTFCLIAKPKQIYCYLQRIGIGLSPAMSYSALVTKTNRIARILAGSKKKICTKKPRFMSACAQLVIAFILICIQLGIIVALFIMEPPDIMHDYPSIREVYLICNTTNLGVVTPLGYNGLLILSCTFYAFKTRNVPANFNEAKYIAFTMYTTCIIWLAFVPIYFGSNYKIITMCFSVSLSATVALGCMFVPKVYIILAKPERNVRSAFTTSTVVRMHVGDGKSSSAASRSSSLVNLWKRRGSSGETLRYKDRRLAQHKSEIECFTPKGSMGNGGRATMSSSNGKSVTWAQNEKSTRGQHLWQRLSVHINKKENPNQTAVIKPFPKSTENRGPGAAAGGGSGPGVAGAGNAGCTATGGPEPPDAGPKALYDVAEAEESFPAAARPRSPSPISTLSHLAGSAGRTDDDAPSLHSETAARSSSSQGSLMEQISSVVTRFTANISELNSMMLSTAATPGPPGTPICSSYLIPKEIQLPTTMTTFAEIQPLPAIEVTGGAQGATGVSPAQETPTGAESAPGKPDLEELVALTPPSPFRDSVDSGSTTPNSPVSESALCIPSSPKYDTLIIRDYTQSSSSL
How it was run: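 Quisqualate (100 nM) and compound were applied for 30 min at 37°C to HEK293 cells expressing rat HA-mGlu5 and EAAC1. Wells sat over an LED plate 2–3 cm away: foil-covered wells stayed dark, the rest got continuous 380 nm light. Cells were washed once before lysis, then IP-One HTRF was read. Value is the efficacy difference (%), dark minus violet.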

[2] = target: Metabotropic glutamate receptor 5 (Rattus norvegicus, UniProt P31424); test: Negative allosteric modulation of rat N-terminal HA-tagged mGlu5 receptor expressed in HEK293 cells co-expressing N-terminal HA-tagged EAAC1 assessed as inhibition of quisqualate-induced inositol phosphate accumulation after 30 mins by HTRF assay; format: functional, cell-based
Sequence of Metabotropic glutamate receptor 5 (Rattus norvegicus, UniProt P31424) (P31424 whole entry): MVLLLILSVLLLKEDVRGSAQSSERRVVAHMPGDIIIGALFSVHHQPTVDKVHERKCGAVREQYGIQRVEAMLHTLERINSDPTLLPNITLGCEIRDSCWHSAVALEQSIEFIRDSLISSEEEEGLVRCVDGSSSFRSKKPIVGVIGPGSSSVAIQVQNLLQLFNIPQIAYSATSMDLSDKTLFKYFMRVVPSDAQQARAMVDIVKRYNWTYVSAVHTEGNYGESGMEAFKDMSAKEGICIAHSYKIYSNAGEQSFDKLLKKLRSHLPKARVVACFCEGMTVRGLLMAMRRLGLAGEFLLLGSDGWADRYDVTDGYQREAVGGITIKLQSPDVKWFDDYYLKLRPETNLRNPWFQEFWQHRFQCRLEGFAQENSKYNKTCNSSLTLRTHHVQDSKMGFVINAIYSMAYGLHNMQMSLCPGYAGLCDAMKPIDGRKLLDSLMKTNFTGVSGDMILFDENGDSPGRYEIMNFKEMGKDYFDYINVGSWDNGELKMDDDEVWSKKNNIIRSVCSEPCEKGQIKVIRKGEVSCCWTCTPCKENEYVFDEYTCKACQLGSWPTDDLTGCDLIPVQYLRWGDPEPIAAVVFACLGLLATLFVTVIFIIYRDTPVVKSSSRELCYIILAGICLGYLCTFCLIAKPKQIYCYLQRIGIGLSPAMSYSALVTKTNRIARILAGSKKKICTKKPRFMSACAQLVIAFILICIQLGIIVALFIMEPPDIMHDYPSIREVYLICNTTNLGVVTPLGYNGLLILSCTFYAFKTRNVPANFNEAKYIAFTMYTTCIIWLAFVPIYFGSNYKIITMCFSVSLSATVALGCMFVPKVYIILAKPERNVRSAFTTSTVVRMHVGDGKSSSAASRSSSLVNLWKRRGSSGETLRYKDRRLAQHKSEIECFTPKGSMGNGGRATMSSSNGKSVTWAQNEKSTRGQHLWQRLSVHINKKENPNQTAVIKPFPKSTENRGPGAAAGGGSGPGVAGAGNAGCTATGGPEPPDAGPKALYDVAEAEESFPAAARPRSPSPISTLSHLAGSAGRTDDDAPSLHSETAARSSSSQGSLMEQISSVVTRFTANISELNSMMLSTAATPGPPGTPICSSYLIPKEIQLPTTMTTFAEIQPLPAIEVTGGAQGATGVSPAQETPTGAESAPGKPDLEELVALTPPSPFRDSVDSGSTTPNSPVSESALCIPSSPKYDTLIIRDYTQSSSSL
How it was run: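 Rat mGlu5 (N-terminal HA tag) and EAAC1 were co-transfected into HEK293 cells by electroporation and seeded at 1.5 × 10^5 cells/well. Medium was changed to glutamate-free DMEM at least 4 h before the run. Next day, cells got 100 nM quisqualate plus compound for 30 min at 37°C, 5% CO2, then were washed once. IP accumulation was read by IP-One HTRF. Dose-response used ≥3 independent replicates.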

[3] = target: Metabotropic glutamate receptor 5 (Rattus norvegicus) (UniProt P31424); test: Ratio of IC50 for negative allosteric modulation of rat N-terminal HA-tagged mGlu5 receptor expressed in HEK293 cells under dark condition to IC50 for negative allosteric modulation of rat N-terminal HA-tagged mGlu5 receptor expressed in HEK293 cells under violet light illumination; format: cell-based
How it was run: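 HEK293 cells expressing rat HA-mGlu5 and EAAC1 were stimulated with 100 nM quisqualate plus compound for 30 min at 37°C. Part of each plate was kept dark under foil; the rest was lit continuously at 380 nm from an LED plate. After a single wash, IP was measured by HTRF. Value is IC50 (dark) divided by IC50 (violet). Curves used ≥3 independent replicates.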

[4] = target: Metabotropic glutamate receptor 5 (Rattus norvegicus) (UniProt P31424); test: Negative allosteric modulation of rat N-terminal HA-tagged mGlu5 receptor expressed in HEK293 cells co-expressing N-terminal HA-tagged EAAC1 assessed as inhibition of quisqualate-induced inositol phosphate accumulation after 30 mins by HTRF assay relative to fenobam; format: functional, cell-based
How it was run: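 Dose-response was run in HEK293 cells expressing rat HA-mGlu5 and EAAC1, under 100 nM quisqualate with compound for 30 min at 37°C, in dark conditions. IP-One HTRF read-out. Efficacy was taken from the bottom of the dose-response curve and normalised between 0% and 100% of the fenobam response.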

[5] = target: Metabotropic glutamate receptor 5 (Homo sapiens, UniProt P41594); test: Negative allosteric modulation of mGlu5 receptor (unknown origin)
Sequence of Metabotropic glutamate receptor 5 (Homo sapiens, UniProt P41594) (P41594 whole entry): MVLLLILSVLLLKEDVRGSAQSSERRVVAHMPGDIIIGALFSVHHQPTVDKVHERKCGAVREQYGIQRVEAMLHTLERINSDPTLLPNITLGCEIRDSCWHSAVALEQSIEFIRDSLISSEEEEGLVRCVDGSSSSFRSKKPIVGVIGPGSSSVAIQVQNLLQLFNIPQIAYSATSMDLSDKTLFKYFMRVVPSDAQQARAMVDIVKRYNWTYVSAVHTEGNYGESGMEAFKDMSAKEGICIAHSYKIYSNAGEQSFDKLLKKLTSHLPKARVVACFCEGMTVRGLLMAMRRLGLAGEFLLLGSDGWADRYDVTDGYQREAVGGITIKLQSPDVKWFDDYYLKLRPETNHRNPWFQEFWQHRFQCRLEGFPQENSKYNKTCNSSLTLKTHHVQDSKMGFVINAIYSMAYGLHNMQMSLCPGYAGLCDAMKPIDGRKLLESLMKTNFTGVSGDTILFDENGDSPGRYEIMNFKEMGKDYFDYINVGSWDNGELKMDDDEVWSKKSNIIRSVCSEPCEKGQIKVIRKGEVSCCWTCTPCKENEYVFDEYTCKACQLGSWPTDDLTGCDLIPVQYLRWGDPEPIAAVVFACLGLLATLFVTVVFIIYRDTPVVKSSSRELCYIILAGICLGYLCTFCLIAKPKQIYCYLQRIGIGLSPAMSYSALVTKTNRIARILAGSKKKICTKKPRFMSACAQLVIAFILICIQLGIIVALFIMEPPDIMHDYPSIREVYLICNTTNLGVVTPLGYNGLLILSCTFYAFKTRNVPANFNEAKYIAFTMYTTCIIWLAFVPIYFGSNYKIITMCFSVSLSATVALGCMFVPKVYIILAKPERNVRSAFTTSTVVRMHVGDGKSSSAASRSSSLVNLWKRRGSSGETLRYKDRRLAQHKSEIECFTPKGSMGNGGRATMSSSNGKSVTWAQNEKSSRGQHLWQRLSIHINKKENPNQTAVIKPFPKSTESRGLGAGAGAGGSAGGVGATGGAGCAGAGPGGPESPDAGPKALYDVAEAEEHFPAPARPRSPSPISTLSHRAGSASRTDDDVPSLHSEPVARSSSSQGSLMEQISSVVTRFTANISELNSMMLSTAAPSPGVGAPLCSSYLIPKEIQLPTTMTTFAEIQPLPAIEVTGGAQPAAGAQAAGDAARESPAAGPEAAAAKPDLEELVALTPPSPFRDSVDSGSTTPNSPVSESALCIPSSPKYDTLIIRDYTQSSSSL

| Structure (SMILES) | Activity [1] | pIC50 [2] | Ratio IC50 [3] | Efficacy [4] | pIC50 [5] |
| --- | --- | --- | --- | --- | --- |
| c1ccc(/N=N/c2cccc(/N=N/c3ccccn3)c2)nc1 | 15% | 5.31 | 2.2 | 114% | – |
| c1ccc(/N=N/c2ccc(/N=N/c3ccccn3)cc2)nc1 | -1% | 5.21 | 1.2 | 19% | – |
| C(#Cc1ccccn1)c1ccc(C#Cc2ccccn2)cc1 | – | 5.92 | – | 42% | – |

More lines, now with the values ahead:

| Activity [1] | pIC50 [2] | Ratio IC50 [3] | Efficacy [4] | pIC50 [5] | Structure (SMILES) |
| --- | --- | --- | --- | --- | --- |
| 15% | 5.51 | 2.9 | 35% | – | C(#Cc1ccccn1)c1ccc(/N=N\c2ccccn2)cc1 |
| 9% | 6.02 | 1.3 | 115% | – | C(#Cc1ccccn1)c1cccc(/N=N/c2ccccn2)c1 |
| – | – | – | – | 7.77 | Cc1cc(C)c(N)c(C#Cc2cccc(F)c2)n1 [RASEGLURANT] |
| – | 6.37 | – | 114% | – | C(#Cc1ccccn1)c1cccc(C#Cc2ccccn2)c1 |
